# Bioassay records deposited in PubChem by several laboratories.
# AHR act: human AHR activation; 320,000 compounds, 2.5% hits; activation, % at 5 µM; AHR-responsive luciferase reporter cells, luminescence; AID 2796; in the data active means activation above about 47%;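 further: 0% = vehicle wells and 100% = reference agonist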
# FXN GAA850 act: frataxin GAA850 promoter activation; HEK293 lucGAA850 FXN promoter luciferase reporter, 24 h; percent of 10 µM SAHA response; activation, % at 6 µM; 360,000 compounds, 0.56% hits;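 active means activation above the average of all compounds screened plus 3 SD, cutoff fixed separately per campaign, cut at about 7.5% in these data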;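 further: 0% = DMSO wells and 100% = 10 µM SAHA wells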
# HDAC3 inhib: blocks human histone deacetylase 3 | O15379 | recombinant HDAC3, fluorogenic peptide/trypsin coupled, fluorescence | inhibition, % at 8.3 µM | 320,000 compounds, 0.15% hits | AID 2718; in the data active means inhibition above about 26%, passing the limit was not always enough
# SENP1 inh: SENP1 (human) catalytic domain inhibition | recombinant SENP1 catalytic domain, CyPet-SUMO1-YPet FRET cleavage | inhibition, % at 10 µM | 360,000 compounds, 0.21% hits | AID 624204 | Q9P0U3;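 active means inhibition at least 30% at 10 µM, raw YFP signal under a set limit, fluorescence ratio 0.5 to 1.5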;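 further: 0% = enzyme with DMSO and 100% = no enzyme wells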
# Target sequence (Q9P0U3 419-644 limits assumed): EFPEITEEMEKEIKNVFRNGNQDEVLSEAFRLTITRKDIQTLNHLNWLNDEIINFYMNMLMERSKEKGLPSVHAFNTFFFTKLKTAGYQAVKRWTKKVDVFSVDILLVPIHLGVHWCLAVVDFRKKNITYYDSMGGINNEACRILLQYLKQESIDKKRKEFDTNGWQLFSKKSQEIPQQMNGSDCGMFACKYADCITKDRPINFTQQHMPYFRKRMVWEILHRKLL
#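 Test system: hSENP1 catalytic domain, recombinant; Amount: 20 pM final SENP1 enzyme; Medium: Tris pH 8 buffer plus EDTA, NaCl, BME, BSA, NP40, catalase; Schedule: 50 min enzyme reaction, room temperature, light-protected; Technique: FRET fluorescence in CFP and YFP emission channels; Controls: no-enzyme wells low, DMSO-plus-enzyme wells high control.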
# PfM18AAP inh-1: blocks P. falciparum M18 aspartyl aminopeptidase | inhibition, % at 7.35 µM | recombinant PfM18AAP, H-Glu-NHMec fluorogenic cleavage | 290,000 compounds, 1.2% hits;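 active means inhibition above the campaign mean inhibition over all tested compounds plus 3 SD, cut at about 28% in these data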;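 further: 0% = plate median of test compound wells and 100% = 2 mM ZnCl2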
# CTSL1 counter-1: cathepsin L1 inhibition, PFM18AAP counter-screen; 300,000 compounds, 0.49% hits; AID 1906; recombinant F. hepatica cathepsin L1, Z-Leu-Arg-MCA fluorescence; inhibition, % at 5.96 µM;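 active means inhibition above the mean of all tested compounds plus 3 SD, set per screening campaign, cut at about 17% in these data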;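 further: 0% = plate median of test compound wells and 100% = 1 µM Z-Phe-Ala-diazomethylketone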
# PfM18AAP inh-2: confirmation of Plasmodium falciparum M18 aspartyl aminopeptidase inhibitors | shares compounds with PfM18AAP inh-1 | recombinant PfM18AAP, H-Glu-NHMec fluorogenic cleavage | inhibition, % at 7.35 µM | 2,400 compounds, 28% hits | AID 2170;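 active means mean inhibition over replicate wells above the hit cutoff set for the earlier primary screen, cut at about 29% in these data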;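 further: 0% = median of test compound wells and 100% = 2 mM ZnCl2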
# CTSL1 counter-2: Cathepsin L (human) inhibition, confirmation; shares compounds with PfM18AAP inh-1; purified cathepsin L1, Z-Leu-Arg-MCA fluorescence; inhibition, % at 5.96 µM; 2,400 tested, under 10 active; AID 2178;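 active means average inhibition across replicates above the hit cutoff set in the earlier primary screen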;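 further: 0% = median of test compound wells and 100% = Z-Phe-Ala-diazomethylketone 1 µM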
# Target sequence (P07711 whole entry, looked up): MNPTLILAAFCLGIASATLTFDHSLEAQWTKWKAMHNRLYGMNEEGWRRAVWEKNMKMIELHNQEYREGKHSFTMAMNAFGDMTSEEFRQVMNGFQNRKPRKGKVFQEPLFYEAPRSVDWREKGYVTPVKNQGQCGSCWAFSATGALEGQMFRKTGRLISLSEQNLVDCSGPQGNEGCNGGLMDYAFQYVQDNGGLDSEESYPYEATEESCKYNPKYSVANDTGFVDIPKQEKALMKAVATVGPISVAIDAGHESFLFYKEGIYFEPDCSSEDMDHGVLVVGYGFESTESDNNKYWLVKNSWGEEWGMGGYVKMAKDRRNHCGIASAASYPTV
# * marks the source's active call; other numbers are inactive results; / = no result shown; ! = not confirmed by another sample. Only some compounds are listed: those with a hit (about 4.2% of all), similar ones and a draw of the others.
SMILES,AHR act,FXN GAA850 act,HDAC3 inhib,SENP1 inh,PfM18AAP inh-1,CTSL1 counter-1,PfM18AAP inh-2,CTSL1 counter-2
Cc1nnc2ccc(-c3ccc(NS(=O)(=O)c4ccc(Cl)s4)cc3)nn12,-1,6,0,23,/,/,/,/
Cc1c(OCC(F)(F)F)ccnc1CS(=O)c1nc2ccccc2[nH]1 (centres undefined),27,2,3,-2,22,1,/,/
CCN(CC)c1ccc(NS(=O)(=O)c2ccc(OC)cc2)cc1,4,1,-3,-12,32*,-1,-27,1
Cc1ccc(Cl)c(OCC(=O)NCC(c2cccs2)N2CCOCC2)c1 (centres undefined),4,-1,/,-1,/,2,/,/
Oc1ccc(CCNc2c3ccccc3nc3ccccc23)cc1O,6,-2,7,-28,74*,-1,64*,-2
O=C1NC(=S)CN1c1ccccc1,-2,-1,-4,-3,42*,-2,13,-4
COC(=O)CCc1nc2ccccc2[nH]c1=O,-2,-1,-14,3,2,2,/,/
Cc1ccc(CNS(=O)(=O)c2ccc(CN3C(=O)c4cccnc4C3=O)cc2)o1,0,0,1,2,-9,-2,/,/
NC(N)=N/N=C/c1cccc([N+](=O)[O-])c1O,8,0,3,2,43*,-2,-6,-1
O=[N+]([O-])c1cc(Br)c(O)c(/C=N/Nc2nnnn2-c2cccc3ccccc23)c1,3,-1,5,-34,38*,5,-5,-7
COc1cccc(/C=N/Nc2nnc(C)n2N)c1O,6,2,4,-1,39*,-1,-8,0
Cc1ccc(S(=O)(=O)Nc2c(C)n(C)n(-c3ccccc3)c2=O)cc1C(=O)NCc1ccco1,/,2,/,0,/,/,/,/
O=C(COC(=O)c1cc([N+](=O)[O-])ccc1NCCO)Nc1cccc(S(=O)(=O)N2CCCC2)c1,0,0,9,0,/,-6,/,/
C=CCN=C(NC#N)SC,-2,2,-2,0,-8,3,/,/
Cc1cc(C)cc(NC(=O)NNC(=O)c2cc3occc3[nH]2)c1,8,-1,-5,-4,56*,9,22,-4
COc1ccc(CNC(=O)c2ccc3c(c2)N(C)C(=O)CS3=O)cc1 (centres undefined),4,-1,2,4,47*,-2,-15,5
CCCCn1c(N)c(N(CC)C(=O)C2=NN(c3ccccc3)C(=O)CC2)c(=O)[nH]c1=O,0,1,0,-2,/,/,/,/
c1cc2c(cc1NC1CCCCCC1)OCO2,4,2,14,0,53*,-5,28,-2
CC(=O)N(C)c1ccc(NC(=O)Cc2cccs2)cc1,4,1,3,-1,1,-19,/,/
CC1CN(Cc2nc3c(c(=O)n(C)c(=O)n3C)n2Cc2ccccc2)CC(C)O1 (centres undefined),5,-1,6,0,55*,-2,-55,1
CC(=C/C(=O)O)/C=C/c1ccc([N+](=O)[O-])cc1,2,0,6,1,5,2,/,/
Cc1ccc2[nH]c(CNC(=O)c3ccccc3F)cc2c1,19,1,6,-12,-2,1,/,/
CC1N(C(=O)N2CCOCC2)CCN1S(=O)(=O)c1ccc(Cl)cc1 (centres undefined),-2,-2,-2,2,-22,7,/,/
O=c1c2ccccc2cnn1Cc1n[nH]c(=S)n1-c1ccccc1,-2,3,2,2,35*,-1,18,4
Oc1ccc(/C=N/NC(=S)Nc2cccnc2)c(O)c1O,/,0,/,-11,62*,/,34*,2
SMILES,AHR act,FXN GAA850 act,HDAC3 inhib,SENP1 inh,PfM18AAP inh-1,CTSL1 counter-1,PfM18AAP inh-2,CTSL1 counter-2
O=C1CSC(=S)N1/N=C/c1cccnc1,7,1,0,4,35*,2,11,0
O=C(CCNC(=O)c1ccccc1Cl)Nc1ccc(S(=O)(=O)Nc2nccs2)cc1,2,1,2,-2,/,/,/,/
CC(C)OCCCNC(=O)c1cn(C)c2ccc(S(=O)(=O)N(C)C3CCCCC3)cc2c1=O,5,1,1,-1,1,-3,/,/
CC(=O)c1cc(-c2ccc(F)cc2)n(CCC(=O)Nc2cc(C)[nH]n2)c1C,25,2,1,1,57*,-1,-48,-5
NNC(=O)c1c(O)c2cccc3c2n(c1=O)CCC3,9,0,1,-3,34*,2,-4,2
CC(C)CCNC(=S)Nc1ccccn1,18,4,6,0,33*,-3,6,2
Cc1ccc(C)c(S(=O)(=O)N2CCCN(C)CC2)c1,0,-1,4,0,-11,4,/,/
Cc1ccccc1C1=NC(c2ccc(F)cc2F)ON1 (centres undefined),11,3,-1,1,4,1,/,/
Nc1c(C(=O)Nc2ccc(Cl)cc2)sc2nc(N3CCOCC3)c3c(c12)CCCC3,-2,4,8,-109,42*,2,0,0
O=C(Cc1ccccc1)N/N=C/C=C/c1ccccc1[N+](=O)[O-],-5,0,4,2,7,3,/,/
Cc1ccccc1NC(=O)NNC(=O)c1ccc2ccccc2c1O,5,1,-8,-1,34*,2,4,4
O=C(O)c1ccc([N+](=O)[O-])nc1,/,1,/,-1,/,/,/,/
O=C(c1cc(C2CC2)nn1-c1ccccc1)N1CCN(Cc2c(F)cccc2Cl)CC1,1,3,2,0,/,/,/,/
CC(=O)N1CCN(C(=O)c2ccc3c(c2)OCCO3)CC1,0,-1,-8,0,-1,0,/,/
COc1ccc(CN2CC(C(=O)NCCc3ccc(C)cc3)CC2=O)cc1 (centres undefined),-1,1,-2,2,3,-3,/,/
CCN1CCc2c(sc(NC(=S)NC(=O)c3ccccc3)c2C#N)C1,18,3,0,-18,38*,-1,-29,2
O=[N+]([O-])c1ccc(NC(=S)NCCc2ccccc2)cc1,0,-1,/,-2,-1,0,/,/
Oc1ccc(C(=S)N2CCCC2)cc1,1,0,-2,-2,33*,-3,-18,-1
COc1cc(/C=C2\NC(=S)N(C)C2=O)ccc1O,0,1,1,-49,36*,7,16,4
C=CCn1c(SCC(=O)c2ccc(O)c(O)c2)nnc1-c1cccnc1,2,1,4,0,54*,-4,22,5
COc1cc(NC(=O)C2CCCCC2)c(OC)cc1NC(=O)c1ccco1,16,1,1,1,-13,2,/,/
